Data: PMC9306536 (Clinical Pharmacology in Drug Development, 2022)
Where two headings read alike, the source gives them in different places.

Columns and labels:
[1] = cited from earlier work
[2] = Population PK analysis of pemigatinib in patients with advanced malignancies; format: in vivo, human
Procedure, shortened: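 Sampling was rich in phase 1 and sparse in phase 2. Values <1 nM (LLOQ) were excluded. Log-transformed data were fitted with 1-/2-compartment models with first-order absorption and linear elimination. Covariates were GAM-screened, then added and removed stepwise in NONMEM. 95% CIs came from a 500-run bootstrap, with VPC.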

[3] = cited from earlier work; remark: listed apart in the source
[4] = cited from earlier work; remark: listed apart in the source
[5] = cited from earlier work; remark: listed apart in the source
[6] = cited from earlier work; remark: listed apart in the source
[7] = fed state (high-fat and high-calorie diet); ref data on file; cited from earlier work
[8] = cited from earlier work; remark: listed apart in the source
[9] = cited from earlier work; remark: listed apart in the source
[10] = Hyperphosphatemia in patients of the population PK dataset; format: in vivo, human
Procedure, shortened: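 Pooled patients from three open-label trials on once-daily oral dosing: phase 1/2 advanced malignancies (1–20 mg escalation, 9 or 13.5 mg expansion; monotherapy or combination; 2-weeks-on/1-week-off or continuous, 21-day cycles; N = 157); Japanese phase 1 (9 or 13.5 mg, intermittent; N = 25); phase 2 cholangiocarcinoma (13.5 mg, 2-weeks-on/1-week-off; N = 136). Hyperphosphatemia scored after treatment.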

[11] = cited from earlier work; remark: listed apart in the source
[12] = final model covariate coefficient
[13] = final model covariate power term
[14] = final population PK model, Table 4

CCN1C(=O)N(c2c(F)c(OC)cc(OC)c2F)Cc2cnc3[nH]c(CN4CCOCC4)cc3c21 [pemigatinib, Pemigatinib]
DDI with a weak CYP3A4 inhibitor ([1]; PBPK modeling): no DDI
predicted decrease in AUC ([1]; coadministered with a strong or moderate CYP3A4 inducer, data on file): > 50%
predicted increase in AUC ([1]; coadministered with a strong or moderate CYP3A4 inhibitor, data on file): > 50%
reduction of AUC ([1]; coadministration of moderate CYP3A4 inducers): > 50%
CL/F with moderate CYP3A4 inducer higher than pemigatinib alone ([2]; 1 patient): ≈ 100%
CL/F ([2]; base structural model): 10.7 L/h
IIV for Vc/F ([2]; base structural model): 44.6 % CV
IIV for Vp/F ([2]; base structural model): 37.3 % CV
IIV for ka ([2]; base structural model): 133 % CV
Q/F ([2]; base structural model): 14.5 L/h
Vc/F ([2]; base structural model): 134 L
Vp/F ([2]; base structural model): 87.0 L
first-order ka ([2]; base structural model): 0.997 h⁻¹
CL/F of pemigatinib alone ([2]; comparator for the patient on a moderate CYP3A4 inducer): 11.7 L/h
predicted Cmax steady state (Cmax,ss) ([2]; female patients): 96.53 ng/mL
Magnitude of Interindividual Variability of CL/F ([2]; final model): 43.4 %CV
Magnitude of Interindividual Variability of Vc/F ([2]; final model): 35.1 %CV
Magnitude of Interindividual Variability of ka ([2]; final model): 127 %CV
contribution of sex to the change of oral clearance ([2]; final model): < 20%
decrease of typical CL/F by phosphate binder coadministration ([2]; final model): 14.1%
increase of typical Vc/F by proton pump inhibitor coadministration ([2]; final model): 24.4%
typical CL/F, males higher compared with females ([2]; final model): 19.0%
typical ka, males lower compared with females ([2]; final model): 56.5%
Proton pump inhibitor on Vc/F, Population Mean [2, 12]: –0.244
Sex (male vs female) on CL, Population Mean [2, 12]: 0.190
Body weight (median = 73.3 kg) on Vc/F, Population Mean [2, 13]: 0.738
Body weight on Vp/F, Population Mean [2, 13]: 1.22
typical apparent volume of distribution of the peripheral compartment (Vp/F) ([2]; final model, 73.3-kg patient): 80.1 L
typical ka ([2]; final model, female patients): 1.49 h⁻¹
typical absorption rate constant (ka) ([2]; final model, females): 1.49 L/h
typical oral clearance (CL/F) ([2]; final model, females): 10.3 L/h
CL/F, Population Mean [2, 14]: 9.00 L/h
Q/F, Population Mean [2, 14]: 16.0 L/h
Vc/F, Population Mean [2, 14]: 161 L
Vp/F, Population Mean [2, 14]: 80.1 L
ka, Population Mean [2, 14]: 1.49 h⁻¹
increase of typical CL/F by coadministration with a weak CYP3A4 inducer ([2]; full multivariate PK model (covariate removed from final model)): 24.2%
Vd/F ([2]; human, plasma, oral): 122 L
half-life ([2]; human, plasma, oral): 16 h
increase in Cmax,ss, female vs male patients ([2]; post hoc estimates): 27%
Cmax ([2]; read-out: predicted Cmax steady state (Cmax,ss), female patients): 198 nM
post hoc-estimated CL/F ([2]; the 1 patient with concomitant moderate CYP3A4 inducer): 22.8 L/h
geometric mean CL/F ([2]; this population PK analysis): 10.9 L/h
renal clearance, % of total clearance ([3]; Introduction, no reference given): 1.19%
predominant clearance pathway in humans ([3]; in vitro and in vivo data, no reference given): liver metabolism
administered radioactive dose recovered as unchanged pemigatinib in feces ([3]; ref data on file): 1.3%
known metabolites, share of total radioactivity ([3]; ref data on file): 72%
renal clearance, % of total clearance [4]: 1%
exposure geometric mean ratio vs normal renal function ([4]; end-stage renal disease after hemodialysis): 91.3%
exposure geometric mean ratio vs normal renal function ([4]; end-stage renal disease before hemodialysis): 76.8%
pemigatinib AUC increase ([4]; patients with severe renal impairment): 59%
Biopharmaceutics Classification System class [5]: Class II
permeability [5]: high
solubility [5]: pH‐dependent
pemigatinib AUC increase ([6]; patients with moderate hepatic impairment): 46%
pemigatinib AUC increase ([6]; patients with severe hepatic impairment): 74%
delay of median time to Cmax [7]: 4.02 h
pemigatinib AUC increase ([8]; coadministered with itraconazole (strong CYP3A4 inhibitor)): ≈ 90%
pemigatinib AUC decrease ([8]; coadministered with rifampin (strong CYP3A4 inducer)): 85%
effect on the overall exposure of pemigatinib ([9]; coadministration with esomeprazole or ranitidine): modest effect
AUC decrease ([9]; with esomeprazole (PPI)): 8%
AUC increase ([9]; with ranitidine (H2-receptor antagonist)): 3%
Hyperphosphatemia, Yes ([10]; N = 318): 215 (67.6) n (%)
patients who developed hyperphosphatemia after treatment ([10]; patients included in this analysis (N = 318)): ~68%
accumulation ratio for AUC0-24 [11]: ≈ 1.6
terminal elimination half-life [11]: ≈ 15 hours
pharmacokinetics linearity ([11]; dose range of 1 to 20 mg): linear

CCN1C(=O)N(c2c(F)c(O)cc(OC)c2F)Cc2cnc3[nH]c(CN4CCOCC4)cc3c21 [M2, O‐desmethyl pemigatinib]
share of the metabolite burden in urine and feces ([3]; M2 and its secondary metabolites (M7, M8, and M9) together, ref data on file): 76.9%
